ChEMBL document CHEMBL1773014, “Cytotoxic pentacyclic and tetracyclic aromatic sesquiterpenes from Phomopsis archeri” (J Nat Prod, 2011)
≈ marks a conversion by molar mass, not a printed value.

What was measured:
Plasmodium falciparum = test: Antimalarial activity against multidrug-resistant Plasmodium falciparum K1 assessed as reduction in uptake of [3H]-hypoxanthine by microculture radioisotope technique; type: functional, organism-based
Procedure, shortened: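 P. falciparum K1 (multidrug-resistant) cultured by the Trager–Jensen method and tested in vitro by microculture radioisotope technique. Parasite growth read as [3H]-hypoxanthine uptake. IC50 taken as the concentration giving 50% reduction in growth. Dihydroartemisinin served as the reference standard.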

[1] = Cytotoxicity against human KKU-M214 cells by sulforhodamine B assay; type: functional, cell-based
[2] = Cytotoxicity against human KKU-M213 cells by sulforhodamine B assay; type: functional, cell-based
KB = test: Cytotoxicity against human KB cells by sulforhodamine B assay; type: functional, cell-based
[3] = system: Mycobacterium tuberculosis; test: Antimycobacterial activity against Mycobacterium tuberculosis H37Ra by microplate alamar blue assay; type: functional
[4] = Cytotoxicity against human KKU100 cells by sulforhodamine B assay; type: functional, cell-based
[5] = Cytotoxicity against human KKU-M156 cells by sulforhodamine B assay; type: functional, cell-based
[6] = Cytotoxicity against human KKU-M139 cells by sulforhodamine B assay; type: functional, cell-based

C[C@H]1[C@@H](O)O[C@@H]2O[C@@]3(C)CC[C@H]4[C@H](C)CC[C@@H]1[C@@]24OO3 [ARTENIMOL]
IC50 (Plasmodium falciparum): 4.4 nM

Cc1c2ccncc2c(C)c2c1[nH]c1ccccc12 [ELLIPTECINE]
IC50 [1]: 0.21 µg/mL (≈ 0.853 µM) | IC50 [2]: 0.3 µg/mL (≈ 1.22 µM) | IC50 (KB): 0.19 µg/mL (≈ 0.771 µM)

NNC(=O)c1ccncc1 [ISONIAZID]
MIC [3]: 0.23 µg/mL (≈ 1.68 µM)

CC(=O)O[C@H]1CC[C@]2(C)[C@H]3Cc4c(O)cc5c(c4O[C@@]3(C)CC[C@H]2C1(C)C)COC5=O [KAMPANOL A]
IC50 [4]: > 20 µg/mL | IC50 [5]: > 20 µg/mL | IC50 [1]: > 20 µg/mL | IC50 [2]: 19.6 µg/mL (≈ 45.7 µM) | IC50 [6]: > 20 µg/mL

CC1(C)[C@@H](O)CC[C@]2(C)[C@H]3Cc4c(O)cc5c(c4O[C@@]3(C)CC[C@@H]12)COC5=O [PHOMOARCHERIN A]
IC50 [4]: > 20 µg/mL | IC50 [5]: > 20 µg/mL | IC50 [1]: > 20 µg/mL | IC50 (Plasmodium falciparum): > 20 µg/mL | IC50 [2]: 16.6 µg/mL (≈ 43 µM) | IC50 [6]: > 20 µg/mL | MIC [3]: > 200 µg/mL | IC50 (KB): 42.1 µg/mL (≈ 109 µM)

CC1(C)C(=O)CC[C@]2(C)[C@H]3Cc4c(O)cc5c(c4O[C@@]3(C)CC[C@@H]12)COC5=O [PHOMOARCHERIN B]
IC50 [4]: 8 µg/mL (≈ 20.8 µM) | IC50 [5]: 2 µg/mL (≈ 5.2 µM) | IC50 [1]: 5 µg/mL (≈ 13 µM) | IC50 (Plasmodium falciparum): 0.79 µg/mL | IC50 [2]: > 20 µg/mL | IC50 [6]: 0.1 µg/mL (≈ 0.26 µM) | MIC [3]: 50 µg/mL (≈ 130 µM) | IC50 (KB): 9.4 µg/mL (≈ 24.4 µM)

Cc1cc(O)c2c(c1C=O)O[C@@]1(C)CC[C@H]3C(C)(C)C(=O)CC[C@]3(C)[C@H]1C2 [PHOMOARCHERIN C]
IC50 [4]: 8.9 µg/mL (≈ 24 µM) | IC50 [5]: 18 µg/mL (≈ 48.6 µM) | IC50 [1]: 18.8 µg/mL (≈ 50.7 µM) | IC50 [2]: 15.4 µg/mL (≈ 41.6 µM) | IC50 [6]: 8.9 µg/mL (≈ 24 µM)
